Data on five compounds can be found in ChEMBL document CHEMBL2384958, “Potential of lichen secondary metabolites against Plasmodium liver stage parasites with FAS-II as the potential target” (J Nat Prod, 2013).

In brackets after ≈: the same amount, converted by molar mass. Activity calls are given as the source filed them. The calls are words filed in the database; no cut-off is given here. Some results are limits rather than exact numbers.

A short description of data set [1]: Inhibition of Plasmodium falciparum FabI using crotonoyl-CoA as substrate preincubated for 10 mins prior to substrate addition.
Data set [2] has as its system Plasmodium berghei. Description: Antiplasmodial activity against liver stage of Plasmodium berghei ANKA expressing GFP infected in human Huh7.5 cells assessed as reduction in PB18S gene expression after 48 hrs by qRT-PCR analysis. The format is functional, organism-based. Conditions: Huh-7, 48 h. The method, boiled down:
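HuH7.5 cells infected with freshly dissected P. berghei GFP sporozoites (30 000 per 60 000 cells); 48 h culture with compounds (10 to 100 μM) at 37 °C, media changed every 24 h. Total RNA extracted, DNase treated; PB18S expression normalized to DMSO controls; IC50 estimated; atovaquone positive control.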
A general note: Real-time PCR tracks product formation cycle by cycle.

Data set [3] in a line: Inhibition of Staphylococcus aureus FabI using dodecenoyl ACP at pH 7.8.
For data set [4], the system named is Plasmodium berghei. Description: Antiplasmodial activity against liver stage of Plasmodium berghei ANKA expressing GFP infected in human Huh7.5 cells assessed as decrease in size at 1 uM after 48 hrs by immunofluorescence analysis. The format is functional, organism-based. Conditions: Huh-7. The procedure, abridged: (§1)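 HuH7.5 cells (50 000/well, chambered slides) were infected with 33 000 freshly dissected P. berghei GFP sporozoites and incubated 48 h with compound or 0.1% DMSO. Cells were fixed in 10% neutral buffered formalin and stained with mouse anti-Plasmodium HSP70 (FITC) plus Hoechst. Parasite size was imaged by fluorescence microscopy with a 40× objective.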

For data set [5], the species on record is Danio rerio. Kind of data set: Toxicity in zebrafish larva measured at 4 days postfertilization. Conditions: in vivo, 96 h. It is filed as organism-based. The procedure, abridged: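 Transgenic fabp10a:DsRed2 larvae raised at 28.5 °C (14 h light/10 h dark), sorted for liver fluorescence at 3 dpf and exposed to compounds, 10 larvae per well; general and heart toxicity checked at 4 dpf to set maximum-tolerated concentration.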

Data set [6] can be described thus: Inhibition of Plasmodium falciparum FabZ using crotonoyl-CoA as substrate preincubated for 10 mins prior to substrate addition.
A short description of data set [7]: Cytotoxicity against human Huh7.5 cells after 24 hrs by Cell-titerGlo luminescence assay. The format is cell-based. The settings on record: Huh-7, 24 h. The method, boiled down:
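HuH7.5 human hepatoma cells (30 000/well) in advanced DMEM complete medium were exposed to compounds for 24 h, or to 0.1% DMSO as reference. Viability was read by CellTiter-Glo luminescence.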

A short description of data set [8]: Inhibition of Mycobacterium tuberculosis FabI using 2-dodecenoyl-CoA as substrate at pH 6.8.
The species named for data set [9] is Danio rerio. Kind of data set: Hepatotoxicity in zebrafish larva expressing fabp10a:DsRed2 assessed as change in liver size at 0.3 uM measured at 6 days postfertilization by fluorescence microscopic analysis. Conditions: in vivo, 144 h. It is filed as toxicity, organism-based. The procedure, abridged:
(§2)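 Transgenic fabp10a:DsRed2 zebrafish were raised at 28.5 °C on a 14 h light/10 h dark cycle. Larvae were sorted at 3 dpf for liver fluorescence and exposed to compounds at 10 per well, with 1% DMSO controls. General and heart toxicity were checked at 4 dpf, dosing went up to the maximum-tolerated concentration, and five liver phenotypes were scored at 6 dpf by fluorescence microscopy.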

Data set [10] can be described thus: Inhibition of Plasmodium falciparum FabG using acetoacetyl-CoA as substrate.
The target of data set [11] is T1, Enoyl-[acyl-carrier-protein] reductase [NADH] FabI (Escherichia coli K-12, UniProt P0AEK4).
T1 sequence (P0AEK4 whole entry): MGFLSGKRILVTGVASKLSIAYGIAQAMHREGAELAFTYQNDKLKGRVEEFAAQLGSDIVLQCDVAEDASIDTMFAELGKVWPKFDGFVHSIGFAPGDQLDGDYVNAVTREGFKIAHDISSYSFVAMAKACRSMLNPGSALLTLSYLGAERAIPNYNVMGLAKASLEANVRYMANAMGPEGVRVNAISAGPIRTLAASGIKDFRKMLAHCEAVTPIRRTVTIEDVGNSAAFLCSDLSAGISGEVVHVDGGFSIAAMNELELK
Kind of data set: Inhibition of Escherichia coli FabI using 2-dodecenoyl-CoA as substrate at pH 8.

Data set [12] deals with Plasmodium berghei. Description: Antiplasmodial activity against liver stage of Plasmodium berghei ANKA expressing GFP infected in human Huh7.5 cells assessed as decrease in size at 10 uM after 48 hrs by immunofluorescence analysis. It is filed as functional, organism-based. The settings on record: Huh-7. The procedure, abridged:
as §1

The subject of the next data set is Escherichia coli. Description: Antibacterial activity against Escherichia coli ATCC 8739. The format is functional, organism-based. Conditions: ATCC 8739, ATCC 8739. The method, boiled down:
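E. coli ATCC 8739 whole cells tested in triplicate by a previously reported method. Compounds were fully solubilized beforehand, with brief agitation or sonication used for DMSO solutions at high test concentrations (>120 μM).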

Data set [13] concerns Mycobacterium tuberculosis. Description: Antimycobacterial activity against Mycobacterium tuberculosis ATCC 27294. It is filed as functional.
The species named for data set [14] is Danio rerio. Description: Hepatotoxicity in zebrafish larva expressing fabp10a:DsRed2 assessed as change in liver size at 3.6 to 60.2 uM measured at 6 days postfertilization by fluorescence microscopic analysis relative to control. It is filed as toxicity, organism-based. The settings on record: in vivo, 144 h. The procedure, abridged:
as §2

The species entered for data set [15] is Danio rerio. Description: Hepatotoxicity in zebrafish larva expressing fabp10a:DsRed2 assessed as reduction in liver size at 60.2 uM measured at 6 days postfertilization by fluorescence microscopic analysis. The format is toxicity, organism-based. Conditions: in vivo, 144 h. The method, boiled down: as §2
Another data set concerns Plasmodium falciparum. Description: Antiplasmodial activity against blood stage of chloroquine and pyrimethamine-resistant Plasmodium falciparum K1 after 48 hrs by [3H]-hypoxanthine incorporation assay. The format is functional, organism-based. The method, boiled down:
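0.4% parasitemia in assay medium with 15 μM hypoxanthine; compounds incubated 48 h before 3H-hypoxanthine added; run in duplicate.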

The subject of the next data set is KB. Description: Cytotoxicity against human KB cells after 72 hrs by Alamar Blue assay. The format is functional, cell-based.
The next data set has as its system Plasmodium. Kind of data set: Antiplasmodial activity against blood stage of Plasmodium. It is filed as functional. The procedure, abridged: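 P. falciparum K1 (chloroquine/pyrimethamine-resistant) culture with 3H-hypoxanthine incorporation read-out, run in duplicate. Assay medium held 15 μM hypoxanthine, parasitemia 0.4%, and compounds were incubated 48 h before 3H-hypoxanthine was added.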

The test system of data set [16] is Plasmodium berghei. Description: microbe, parasite or virus in culture. Conditions: ANKA, HepG2.
For data set [17], the system named is Plasmodium berghei. Kind of data set: microbe, parasite or virus in culture. The settings on record: Huh-7.
Another data set relates to Staphylococcus aureus. Kind of data set: Antibacterial activity against Staphylococcus aureus ATCC 6538. The format is functional. The method, boiled down:
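S. aureus ATCC 6538 whole cells tested in triplicate by a previously reported method. Compounds were fully solubilized beforehand, with brief agitation or sonication for high test concentrations (>120 μM) in DMSO.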

The species entered for data set [18] is Danio rerio. Description: Hepatotoxicity in zebrafish larva expressing fabp10a:DsRed2 assessed as enlargement of liver at 15.5 uM measured at 6 days postfertilization by fluorescence microscopic analysis. It is filed as toxicity, organism-based. The settings on record: in vivo, 144 h. The method, boiled down:
as §2

One may read the IC50 as the concentration needed to halve the response being measured. Usually MIC stands for the lowest concentration found to suppress growth. `CC(=O)C1=C(O)C=C2Oc3c(C(C)=O)c(O)c(C)c(O)c3[C@@]2(C)C1=O` [(+)-USNIC ACID]: the IC50 in data set [1] was greater than 200 µM; in the data set on Plasmodium berghei [2] it was 2.3 µM; in [3] it was 190 µM; in [6], greater than 200 µM; in [7] it was greater than 100 µM; in data set [8] it was 190 µM. Also, the results for the IC50 (in [10]; in [11]; in the data set with Escherichia coli) were greater than 200 µM, 47 µM and greater than 64 µM, respectively. Besides, the outcome in the data set with Plasmodium berghei [4] and in the data set with Plasmodium berghei [12] was Active. In the data set listed under Danio rerio [5], this compound registered an MTD of 0.3 µM. Further, the Activity result in the data set filed under Danio rerio [9] is listed as “Non-toxic”. For the same compound, 15.1 µM (≈ 5.2 µg/mL) was the least that counted as inhibitory in data set [13] (MIC).

With `COc1cc(C)c(C(=O)Oc2cc(C)c(C(=O)O)c(O)c2)c(O)c1` [EVERNIC ACID], the IC50 was 36.1 µM in data set [1]; 77.3 µM in the data set on Plasmodium berghei [2]; 170 µM in data set [3]; 10.7 µM in data set [6]; greater than 100 µM in [7]; 142 µM with Plasmodium falciparum. The IC50 is 190 µM with KB, greater than 200 µM in data set [10], 90 µM in data set [11] and greater than 64 µM in the data set on Escherichia coli. The MTD in the data set listed under Danio rerio [5] was 60.2 µM. The Activity result in the data set filed under Danio rerio [14] is reported as “>= 40%”; in the data set filed under Danio rerio [15] it was “Toxic”. In addition, the outcome with Plasmodium berghei [12] was inactive.

As for `COc1cc(NC(C)CCCN)c2ncccc2c1` (centres undefined) [PRIMAQUINE], the IC50 turned out to be 1.4 µM with Plasmodium, 7.5 µM with Plasmodium berghei [16] and 7.5 µM in the data set with Plasmodium berghei [17].

For the compound `COc1cc(C(=O)O)c2c(c1C)OC(=O)c1c(C)cc(O)c(C=O)c1O2` [PSOROMIC ACID], the IC50 in [1] was 71.4 µM; in the data set on Plasmodium berghei [2] it was 31.6 µM; in [3] it was greater than 200 µM; in [6], 35.2 µM; in [7], greater than 100 µM; in the data set with Plasmodium falciparum, 29.2 µM. The IC50 was 31.6 µM in the data set with KB, 183 µM in data set [10], greater than 200 µM in [11] and greater than 64 µM with Escherichia coli. In addition, the MTD in the data set listed under Danio rerio [5] worked out at 3.6 µM. Further, in the data set listed under Danio rerio [14], the Activity entry was “>= 40%”. Besides, the result with Plasmodium berghei [12] was inactive. In data set [13], the lowest concentration to inhibit growth (MIC) was 123 µM (≈ 44 µg/mL).

`COC(=O)/C(=C1/OC(=O)C(c2ccccc2)=C1O)c1ccccc1` [VULPINIC ACID] yielded an MIC against Staphylococcus aureus of 32 µM (≈ 10.3 µg/mL). Further, the IC50 in data set [1] is greater than 140 µM; in the data set on Plasmodium berghei [2], 10.2 µM; in data set [3], 90 µM; in data set [6] it was 20.5 µM; in data set [7], greater than 100 µM; with Plasmodium falciparum, 48.5 µM. For the same compound, the IC50 was greater than 200 µM in data set [10], 84 µM in [11] and greater than 64 µM with Escherichia coli. The values for the Activity entry in the data set filed under Danio rerio [18] and in the data set filed under Danio rerio [14] were “Toxic” and “>= 40%”, respectively. In the data set listed under Danio rerio [5], this compound came in with an MTD of 15.5 µM. Moreover, the outcome with Plasmodium berghei [12] was Active.
